Legend:
[1] = Cytotoxicity against African green monkey Vero cells at 10 uM after 4 days by fluorescence assay; type: toxicity, cell-based; conditions: chlorocebus sabaeus, 96 h
How it was run: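 GFP-expressing Vero cells (stably transfected with pEGFP-N1), maintained in MEM with 10% heat-inactivated FBS, L-glutamine, pyruvate and geneticin. Seeded at 3.3 × 10^4 cells/ml onto compound at […] (so in the source), then incubated 4 days at 37 °C, 5% CO2. Read by bottom fluorescence (ex 530/em 590 nm) as percent cytotoxicity. Ellipticine positive control; 0.5% DMSO negative control.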

Plasmodium falciparum [2] = assay: Antimalarial activity against multidrug-resistant Plasmodium falciparum K1 infected human erythrocytes assessed as reduction in parasite viability after 24 hrs by [3H]-hypoxanthine incorporation assay; type: functional
How it was run: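 K1 parasites cultured in RPMI-1640 with 25 mM HEPES, 25 mM NaHCO3, 10% […] human serum and erythrocytes at 37 C, 3% CO2. Early ring-stage culture (1% parasitemia, 1.5% Hct) was exposed to compounds in duplicate for 24 h, then [3H]hypoxanthine was added for a further 18-20 h. Incorporation was scintillation-counted, and IC50 (50% growth reduction) was taken from fitted curves. The vehicle was 0.5% DMSO.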

[3] = Cytotoxicity against African green monkey Vero cells after 72 hrs by MTT assay; type: toxicity, cell-based, Chlorocebus sabaeus
How it was run: (§1)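 Dose-response MTT assay in cells grown in DMEM with 10% FBS, penicillin and streptomycin at 37 °C, 5% CO2. Cells were precultured 16–18 h, then exposed to compound for 72 h. MTT was added for 3 h, formazan dissolved in DMSO, and absorbance read at 570 nm. Gefitinib positive control; 0.5% DMSO negative control.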

[4] = target: Tyrosine-protein kinase JAK2 (Homo sapiens, UniProt O60674); assay: Inhibition of human JAK2 using poly (Glu:Tyr) as substrate
Chain of Tyrosine-protein kinase JAK2 (O60674 whole entry): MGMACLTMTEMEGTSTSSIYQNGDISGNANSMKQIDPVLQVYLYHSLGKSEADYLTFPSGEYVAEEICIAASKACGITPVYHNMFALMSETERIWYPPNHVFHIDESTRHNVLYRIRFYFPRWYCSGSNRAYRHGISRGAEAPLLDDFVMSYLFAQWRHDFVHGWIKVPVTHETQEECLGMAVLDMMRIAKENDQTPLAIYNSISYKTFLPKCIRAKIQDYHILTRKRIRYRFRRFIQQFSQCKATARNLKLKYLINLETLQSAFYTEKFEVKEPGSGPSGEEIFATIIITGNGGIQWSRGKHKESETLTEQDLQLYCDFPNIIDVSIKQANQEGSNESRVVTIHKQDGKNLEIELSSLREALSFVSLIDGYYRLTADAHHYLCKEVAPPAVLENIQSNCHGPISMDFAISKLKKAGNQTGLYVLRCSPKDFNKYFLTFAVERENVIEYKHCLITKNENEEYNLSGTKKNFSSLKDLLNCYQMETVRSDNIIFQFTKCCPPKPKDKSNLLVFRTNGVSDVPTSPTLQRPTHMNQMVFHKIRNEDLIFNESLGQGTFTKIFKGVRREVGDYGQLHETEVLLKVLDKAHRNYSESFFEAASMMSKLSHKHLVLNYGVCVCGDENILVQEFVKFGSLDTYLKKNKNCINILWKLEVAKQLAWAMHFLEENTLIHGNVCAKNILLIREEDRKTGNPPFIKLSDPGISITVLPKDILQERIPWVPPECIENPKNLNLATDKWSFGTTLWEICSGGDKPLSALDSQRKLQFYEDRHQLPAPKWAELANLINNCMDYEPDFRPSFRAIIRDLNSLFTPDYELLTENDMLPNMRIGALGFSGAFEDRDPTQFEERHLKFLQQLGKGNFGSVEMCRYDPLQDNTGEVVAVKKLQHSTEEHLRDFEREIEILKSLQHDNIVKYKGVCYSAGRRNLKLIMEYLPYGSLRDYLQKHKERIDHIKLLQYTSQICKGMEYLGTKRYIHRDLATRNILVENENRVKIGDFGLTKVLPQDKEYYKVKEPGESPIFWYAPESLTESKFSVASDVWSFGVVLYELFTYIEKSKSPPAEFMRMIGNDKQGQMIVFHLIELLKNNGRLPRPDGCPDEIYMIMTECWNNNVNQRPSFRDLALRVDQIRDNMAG
How it was run: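 Antibody Beacon tyrosine kinase fluorescence assay, run as for EGFR. Reaction held 10 ng JAK2 enzyme, 0.1 mg/ml poly(Glu:Tyr) and 0.1 mg/ml ATP.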

[5] = Cytotoxicity against human A549 cells after 72 hrs by MTT assay; type: toxicity, cell-based; how it was run: as §1
[6] = target: Epidermal growth factor receptor (Homo sapiens, UniProt P00533); assay: Inhibition of human EGFR using poly (Glu:Tyr) as substrate measured for 1.5 hrs by oregon green 488 dye-based fluorescence assay
Chain of Epidermal growth factor receptor (P00533 whole entry): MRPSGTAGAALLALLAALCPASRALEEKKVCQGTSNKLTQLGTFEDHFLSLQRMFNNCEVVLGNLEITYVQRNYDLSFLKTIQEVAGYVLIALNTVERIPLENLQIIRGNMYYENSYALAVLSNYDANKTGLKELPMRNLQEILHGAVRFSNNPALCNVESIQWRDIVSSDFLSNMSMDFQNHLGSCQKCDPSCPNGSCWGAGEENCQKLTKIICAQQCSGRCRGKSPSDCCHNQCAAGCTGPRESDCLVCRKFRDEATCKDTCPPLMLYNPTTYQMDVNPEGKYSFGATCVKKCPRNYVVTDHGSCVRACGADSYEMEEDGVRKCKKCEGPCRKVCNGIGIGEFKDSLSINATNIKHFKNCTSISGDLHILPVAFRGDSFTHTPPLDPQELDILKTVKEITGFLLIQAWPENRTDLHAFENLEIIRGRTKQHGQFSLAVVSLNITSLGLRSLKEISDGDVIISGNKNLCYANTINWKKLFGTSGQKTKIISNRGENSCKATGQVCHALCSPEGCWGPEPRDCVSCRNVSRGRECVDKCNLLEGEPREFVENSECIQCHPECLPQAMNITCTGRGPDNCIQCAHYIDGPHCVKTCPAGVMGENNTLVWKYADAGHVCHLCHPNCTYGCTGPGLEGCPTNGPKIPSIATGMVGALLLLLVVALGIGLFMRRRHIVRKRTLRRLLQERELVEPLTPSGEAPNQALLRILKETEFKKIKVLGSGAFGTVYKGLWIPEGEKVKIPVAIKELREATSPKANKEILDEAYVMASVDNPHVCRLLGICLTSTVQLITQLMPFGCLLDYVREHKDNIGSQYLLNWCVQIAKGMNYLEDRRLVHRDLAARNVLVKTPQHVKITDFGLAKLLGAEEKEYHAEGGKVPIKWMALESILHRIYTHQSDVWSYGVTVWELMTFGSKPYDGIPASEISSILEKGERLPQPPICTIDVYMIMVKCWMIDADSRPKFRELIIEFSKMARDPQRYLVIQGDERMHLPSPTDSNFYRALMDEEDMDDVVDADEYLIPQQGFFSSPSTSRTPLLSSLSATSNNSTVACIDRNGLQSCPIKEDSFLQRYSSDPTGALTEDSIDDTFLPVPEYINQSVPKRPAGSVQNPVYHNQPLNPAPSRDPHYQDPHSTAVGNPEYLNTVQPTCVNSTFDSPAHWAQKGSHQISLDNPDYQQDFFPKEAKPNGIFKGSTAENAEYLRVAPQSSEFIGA

[7] = target: T1, Tyrosine-protein kinase JAK3 (Homo sapiens, UniProt P52333); assay: Inhibition of human JAK3 using poly (Glu:Tyr) as substrate
T1 sequence (P52333 whole entry): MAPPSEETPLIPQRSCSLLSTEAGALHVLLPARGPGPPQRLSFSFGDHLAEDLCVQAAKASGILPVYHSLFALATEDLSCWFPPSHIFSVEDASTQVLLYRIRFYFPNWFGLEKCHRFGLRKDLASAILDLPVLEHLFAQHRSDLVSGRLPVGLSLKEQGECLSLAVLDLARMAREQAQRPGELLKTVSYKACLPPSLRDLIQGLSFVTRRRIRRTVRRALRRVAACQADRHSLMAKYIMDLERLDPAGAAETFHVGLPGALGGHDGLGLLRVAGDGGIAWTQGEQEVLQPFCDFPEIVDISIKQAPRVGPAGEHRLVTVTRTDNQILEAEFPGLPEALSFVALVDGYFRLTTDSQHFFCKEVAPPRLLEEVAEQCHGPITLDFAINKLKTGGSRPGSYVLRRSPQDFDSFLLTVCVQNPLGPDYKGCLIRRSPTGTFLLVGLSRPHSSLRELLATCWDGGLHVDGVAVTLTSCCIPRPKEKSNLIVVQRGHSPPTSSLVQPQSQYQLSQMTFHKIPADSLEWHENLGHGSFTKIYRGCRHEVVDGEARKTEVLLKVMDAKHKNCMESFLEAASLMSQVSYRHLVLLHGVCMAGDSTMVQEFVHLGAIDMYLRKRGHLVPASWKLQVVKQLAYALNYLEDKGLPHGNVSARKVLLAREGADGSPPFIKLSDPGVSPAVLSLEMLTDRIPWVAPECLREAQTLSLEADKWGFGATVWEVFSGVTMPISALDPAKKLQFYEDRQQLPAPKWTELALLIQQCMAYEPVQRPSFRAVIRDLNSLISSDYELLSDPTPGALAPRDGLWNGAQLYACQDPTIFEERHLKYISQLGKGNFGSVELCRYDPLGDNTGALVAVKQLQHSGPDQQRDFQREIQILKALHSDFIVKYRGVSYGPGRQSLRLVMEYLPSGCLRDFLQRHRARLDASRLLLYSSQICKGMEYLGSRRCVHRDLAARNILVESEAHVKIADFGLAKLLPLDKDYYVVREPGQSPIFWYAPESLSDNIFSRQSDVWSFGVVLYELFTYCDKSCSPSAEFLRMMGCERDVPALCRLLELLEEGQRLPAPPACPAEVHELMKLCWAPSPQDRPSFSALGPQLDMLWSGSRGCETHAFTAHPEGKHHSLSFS
How it was run: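 Antibody Beacon tyrosine kinase fluorescence assay, run as for EGFR. Reaction held 3 ng JAK3 enzyme, 0.1 mg/ml poly(Glu:Tyr) and 0.1 mg/ml ATP.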

[8] = Cytotoxicity against human HepG2 cells at 10uM; type: toxicity, cell-based; conditions: hepg2, 10 µM
Plasmodium falciparum [9] = assay: Antimalarial activity against Plasmodium falciparum 3D7 by high throughput screening assay; type: functional

| Structure (SMILES) | Activity [1] | IC50 (Plasmodium falciparum [2]) | other results |
| --- | --- | --- | --- |
| Cc1cc(Nc2nc(Nc3cccc(S(N)(=O)=O)c3)ncc2C#N)ccc1N1CCN(C)CC1 | 33% | – | – |
| Cc1cccc(Nc2ccnc(Nc3ccc(N4CCOCC4)cc3)n2)c1 | 74% | – | – |
| NC(=O)c1ccccc1Nc1ccnc(Nc2ccc(N3CCOCC3)cc2)n1 | 68% | 4.39 µM | – |
| CN1CCN(c2ccc(Nc3nccc(Nc4cccc(S(N)(=O)=O)c4)n3)cc2)CC1 | 80% | 7.25 µM | – |
| Cc1cccc(Nc2ccnc(Nc3ccc(N4CCN(C)CC4)cc3)n2)c1 | 94% | 0.431 µM | EC50 at 72 h [3]: 1 µM; IC50 [4]: 140 nM; EC50 at 72 h [5]: 7.1 µM; IC50 [6]: 11 µM; IC50 [7]: 2.1 µM |
| Cc1cc(Nc2nccc(Nc3ccccc3C(N)=O)n2)ccc1N1CCN(C)CC1 | 92% | 1.06 µM | – |
| CN1CCN(c2ccc(Nc3nccc(Nc4ccccc4C(N)=O)n3)cc2)CC1 | 91% | 1.5 µM | – |
| Cc1cc(Nc2nccc(Nc3cccc(S(N)(=O)=O)c3)n2)ccc1N1CCN(C)CC1 | 66% | 3.86 µM | EC50 at 72 h [3]: > 100 µM; IC50 [4]: 126 nM; EC50 at 72 h [5]: 4.2 µM; IC50 [6]: > 150 µM; IC50 [7]: 4.1 µM |
| Cc1cccc(Nc2ccnc(Nc3cccc(C)c3)n2)c1 | 94% | – | – |
| c1cc(Nc2ccc(N3CCOCC3)cc2)nc(Nc2ccc(N3CCOCC3)cc2)n1 | 25% | – | – |
| NS(=O)(=O)c1cccc(Nc2ccnc(Nc3ccc(N4CCOCC4)cc3)n2)c1 | 35% | 8.97 µM | EC50 at 72 h [3]: 37 µM; IC50 [4]: 129 nM; EC50 at 72 h [5]: 9.4 µM; IC50 [6]: > 100 µM; IC50 [7]: 7.1 µM |
| Cc1cc(Nc2ncc(C#N)c(Nc3cccc(S(C)(=O)=O)c3)n2)ccc1N1CCN(C)CC1 | 92% | 4.72 µM | – |
| Cc1cccc(Nc2ncc(C#N)c(Nc3cccc(C)c3)n2)c1 | 40% | – | – |
| Cc1cccc(Nc2ccnc(Nc3ccc(N4CCN(C)CC4)c(C)c3)n2)c1 | 94% | 0.647 µM | EC50 at 72 h [3]: 2 µM; IC50 [4]: 50 nM; EC50 at 72 h [5]: 3.5 µM; IC50 [6]: > 150 µM; IC50 [7]: 1.8 µM |
| Cc1cc(Nc2ncc(C#N)c(Nc3cccc(S(N)(=O)=O)c3)n2)ccc1N1CCN(C)CC1 | 94% | 5.56 µM | – |
| CNC(=O)c1cnc(Nc2ccc(N3CCOCC3)cc2)nc1Nc1cccc(OC(C)C)c1 | – | – | Activity [8]: 19%; IC50 (Plasmodium falciparum [9]): 759 nM |
| Cc1cccc(Nc2ncc(C(N)=O)c(Nc3cccc(C)c3)n2)c1 | 96% | – | – |
| Cc1cc(Nc2ncc(C#N)c(Nc3cccc(S(=O)(=O)NC(C)(C)C)c3)n2)ccc1N1CCN(C)CC1 | 31% | 4.56 µM | EC50 at 72 h [3]: 45.4 µM; IC50 [4]: > 100000 nM; EC50 at 72 h [5]: > 100 µM; IC50 [6]: > 150 µM; IC50 [7]: > 100 µM |
| COc1cnc(Nc2ccc(N3CCN(C)CC3)c(C)c2)nc1Nc1cccc(S(N)(=O)=O)c1 | 88% | 5.26 µM | – |
| CN1CCN(c2ccc(Nc3ncc(C#N)c(Nc4ccccc4C(N)=O)n3)cc2)CC1 | – | – | Activity [8]: 43%; IC50 (Plasmodium falciparum [9]): 40 nM |
| CNC(=O)c1cnc(Nc2ccc(N3CCN(C)CC3)cc2)nc1Nc1cccc([N+](=O)[O-])c1 | – | – | Activity [8]: 16%; IC50 (Plasmodium falciparum [9]): 138 nM |
| Cc1cc(Nc2ncc(C#N)c(Nc3ccccc3C(N)=O)n2)ccc1N1CCN(C)CC1 | 94% | 3.93 µM | Activity [8]: 99%; IC50 (Plasmodium falciparum [9]): 9 nM |
| O[C@@H](c1cc(C(F)(F)F)nc2c(C(F)(F)F)cccc12)[C@H]1CCCCN1 [(S,R)-MEFLOQUINE] | – | 0.07 µM | – |
| C[C@H]1[C@@H](O)O[C@@H]2O[C@@]3(C)CC[C@H]4[C@H](C)CC[C@@H]1[C@@]24OO3 [ARTENIMOL] | – | 0.00254 µM | – |
| CCN(CC)CCCC(C)Nc1ccnc2cc(Cl)ccc12 (stereo not drawn) [CHLOROQUINE] | 45% | – | – |
